Data published in ChEMBL document CHEMBL1155278, “3,4-Diaryl-isoxazoles and -imidazoles as potent dual inhibitors of p38alpha mitogen activated protein kinase and casein kinase 1delta” (J Med Chem, 2009).

How the values were obtained:
[1] = molecular target: T1, Serine/threonine-protein kinase BRSK2 (Homo sapiens) (UniProt Q8IWQ3); assay: Inhibition of BRSK2 assessed as residual activity at 10 uM by Cherenkov counting relative to control in presence of 50 uM ATP
T1 sequence (whole entry): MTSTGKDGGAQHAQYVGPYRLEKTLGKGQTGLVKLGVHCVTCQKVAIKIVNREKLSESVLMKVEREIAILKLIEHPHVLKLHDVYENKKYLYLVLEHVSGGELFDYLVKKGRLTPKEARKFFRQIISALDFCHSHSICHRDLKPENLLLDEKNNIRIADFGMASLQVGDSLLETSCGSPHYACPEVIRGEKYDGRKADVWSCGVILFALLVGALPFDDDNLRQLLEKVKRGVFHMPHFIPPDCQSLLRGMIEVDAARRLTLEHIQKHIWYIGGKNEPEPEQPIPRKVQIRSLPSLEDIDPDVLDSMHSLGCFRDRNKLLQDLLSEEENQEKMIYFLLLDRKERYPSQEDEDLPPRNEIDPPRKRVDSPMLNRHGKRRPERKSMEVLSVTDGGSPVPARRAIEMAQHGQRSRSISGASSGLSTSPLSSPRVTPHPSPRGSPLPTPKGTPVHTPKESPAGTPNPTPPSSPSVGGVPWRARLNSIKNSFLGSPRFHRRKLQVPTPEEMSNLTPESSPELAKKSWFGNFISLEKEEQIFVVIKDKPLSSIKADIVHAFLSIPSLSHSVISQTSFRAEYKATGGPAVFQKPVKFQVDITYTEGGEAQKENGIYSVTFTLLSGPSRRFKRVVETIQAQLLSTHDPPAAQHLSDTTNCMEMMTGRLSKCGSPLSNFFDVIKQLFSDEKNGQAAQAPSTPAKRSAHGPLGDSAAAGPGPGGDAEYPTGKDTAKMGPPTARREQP
How it was run: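 Single-point profiling at 10 µM in a panel of 78 protein kinases. Kinase activity is expressed as a percentage relative to control assays without compound.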

[2] = molecular target: Serine/threonine-protein kinase Nek7 (Homo sapiens) (UniProt Q8TDX7); assay: Inhibition of NEK7 assessed as residual activity at 10 uM by Cherenkov counting relative to control
[3] = molecular target: Casein kinase I isoform delta (Rattus norvegicus, UniProt Q06486); assay: Inhibition of GST-fused rat CK1delta by Cherenkov counting in presence of 20 uM ATP
[4] = molecular target: Mitogen-activated protein kinase 3 (Homo sapiens) (UniProt P27361); assay: Inhibition of ERK1 assessed as residual activity at 0.1 uM by Cherenkov counting relative to control in presence of 5 uM ATP
How it was run: (§1)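 Single-concentration screen at 0.1 µM across a panel of 76 protein kinases. Each kinase was run at an ATP concentration approximating its ATP Km. Results are % mean residual activity versus control assays without compound (n = 3 ± SD).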

[5] = molecular target: T2, Serine/threonine-protein kinase D1 (Homo sapiens) (UniProt Q15139); assay: Inhibition of PKD1 assessed as residual activity at 0.1 uM by Cherenkov counting relative to control in presence of 50 uM ATP
T2 sequence (whole entry): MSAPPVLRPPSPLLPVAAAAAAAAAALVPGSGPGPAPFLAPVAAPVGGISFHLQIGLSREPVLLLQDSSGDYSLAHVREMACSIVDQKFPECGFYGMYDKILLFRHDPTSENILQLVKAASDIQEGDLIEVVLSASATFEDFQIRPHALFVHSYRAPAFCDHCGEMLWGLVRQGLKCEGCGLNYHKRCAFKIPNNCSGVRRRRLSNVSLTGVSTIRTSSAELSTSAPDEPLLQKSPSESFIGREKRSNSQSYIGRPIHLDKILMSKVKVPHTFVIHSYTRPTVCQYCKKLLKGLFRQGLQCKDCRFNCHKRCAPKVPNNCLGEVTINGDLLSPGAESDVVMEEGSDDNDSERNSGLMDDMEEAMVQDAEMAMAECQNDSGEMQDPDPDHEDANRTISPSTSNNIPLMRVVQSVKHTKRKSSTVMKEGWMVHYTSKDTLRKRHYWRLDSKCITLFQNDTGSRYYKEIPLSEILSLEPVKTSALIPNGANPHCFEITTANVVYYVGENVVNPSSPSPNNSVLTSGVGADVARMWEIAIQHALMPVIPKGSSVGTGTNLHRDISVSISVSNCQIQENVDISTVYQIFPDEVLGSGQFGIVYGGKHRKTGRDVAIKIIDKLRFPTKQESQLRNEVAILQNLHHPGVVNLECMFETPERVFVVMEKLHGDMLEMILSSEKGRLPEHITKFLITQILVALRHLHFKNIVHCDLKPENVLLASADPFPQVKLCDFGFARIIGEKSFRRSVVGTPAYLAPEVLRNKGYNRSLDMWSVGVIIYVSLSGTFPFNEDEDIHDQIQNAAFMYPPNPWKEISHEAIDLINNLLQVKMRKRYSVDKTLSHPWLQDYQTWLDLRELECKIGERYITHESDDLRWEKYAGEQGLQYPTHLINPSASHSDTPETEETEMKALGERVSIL
How it was run: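 Single-concentration screen at 0.1 μM in a 76-kinase panel. ATP for each kinase was set near its Km for ATP. Residual activity is given as a percentage of control assays without compound, mean of n = 3 ± SD.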

[6] = molecular target: MAP kinase-activated protein kinase 2 (Homo sapiens) (UniProt P49137); assay: Inhibition of MAPKAPK2 assessed as residual activity at 0.1 uM by Cherenkov counting relative to control in presence of 20 uM ATP
How it was run: (§2)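 Single-concentration selectivity screen at 0.1 μM against a panel of 76 protein kinases. Each kinase was run at an ATP level approximating its Km for ATP. Output is mean residual activity as % of the control assay without compound, n = 3 ± SD.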

[7] = molecular target: Serine/threonine-protein kinase Chk2 (Homo sapiens) (UniProt O96017); assay: Inhibition of CHK2 assessed as residual activity at 0.1 uM by Cherenkov counting relative to control in presence of 20 uM ATP; how it was run: as §1
[8] = molecular target: Aurora kinase B (Homo sapiens) (UniProt Q96GD4); assay: Inhibition of Aurora B assessed as residual activity at 0.1 uM by Cherenkov counting relative to control in presence of 20 uM ATP; how it was run: as §1
[9] = molecular target: Serine/threonine-protein kinase pim-1 (Homo sapiens) (UniProt P11309); assay: Inhibition of PIM1 assessed as residual activity at 0.1 uM by Cherenkov counting relative to control in presence of 20 uM ATP; how it was run: as §2
[10] = molecular target: Tyrosine-protein kinase CSK (Homo sapiens) (UniProt P41240); assay: Inhibition of CSK assessed as residual activity at 0.1 uM by Cherenkov counting relative to control in presence of 20 uM ATP; how it was run: as §1
Chain of Tyrosine-protein kinase CSK (Homo sapiens) (P41240 2-450 limits assumed): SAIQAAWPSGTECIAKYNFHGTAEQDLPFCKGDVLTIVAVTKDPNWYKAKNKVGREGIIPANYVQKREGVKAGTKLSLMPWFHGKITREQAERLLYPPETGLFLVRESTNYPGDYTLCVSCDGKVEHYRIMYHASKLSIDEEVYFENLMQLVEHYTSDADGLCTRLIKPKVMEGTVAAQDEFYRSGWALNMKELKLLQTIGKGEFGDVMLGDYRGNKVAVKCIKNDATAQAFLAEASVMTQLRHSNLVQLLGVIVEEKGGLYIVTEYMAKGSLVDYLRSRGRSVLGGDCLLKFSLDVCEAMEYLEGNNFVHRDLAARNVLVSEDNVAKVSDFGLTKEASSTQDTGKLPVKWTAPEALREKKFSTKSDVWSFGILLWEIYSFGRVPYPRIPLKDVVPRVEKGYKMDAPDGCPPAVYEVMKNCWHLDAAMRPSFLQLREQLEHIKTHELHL

Chain of Casein kinase I isoform delta (Q06486 whole entry, the tested form may be a part, canonical isoform): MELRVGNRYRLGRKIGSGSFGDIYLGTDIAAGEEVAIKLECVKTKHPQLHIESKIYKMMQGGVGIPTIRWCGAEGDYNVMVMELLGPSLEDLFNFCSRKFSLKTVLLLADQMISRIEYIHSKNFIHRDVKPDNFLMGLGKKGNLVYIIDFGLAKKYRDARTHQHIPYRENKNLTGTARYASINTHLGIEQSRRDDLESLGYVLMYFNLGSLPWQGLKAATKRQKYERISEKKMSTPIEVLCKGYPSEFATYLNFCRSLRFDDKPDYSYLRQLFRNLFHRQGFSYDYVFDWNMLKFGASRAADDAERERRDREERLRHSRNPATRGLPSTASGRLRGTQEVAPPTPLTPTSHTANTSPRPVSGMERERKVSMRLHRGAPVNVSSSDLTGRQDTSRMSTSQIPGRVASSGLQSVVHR
Chain of Serine/threonine-protein kinase pim-1 (Homo sapiens) (P11309 whole entry, looked up): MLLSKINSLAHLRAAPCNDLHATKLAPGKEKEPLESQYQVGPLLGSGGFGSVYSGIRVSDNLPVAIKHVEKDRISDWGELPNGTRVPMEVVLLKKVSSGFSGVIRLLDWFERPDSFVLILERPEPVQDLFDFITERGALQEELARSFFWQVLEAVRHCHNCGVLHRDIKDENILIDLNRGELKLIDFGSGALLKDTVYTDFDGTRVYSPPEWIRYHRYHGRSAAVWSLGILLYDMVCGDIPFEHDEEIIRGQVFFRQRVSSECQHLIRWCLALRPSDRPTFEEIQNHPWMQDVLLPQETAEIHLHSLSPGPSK
Chain of Mitogen-activated protein kinase 3 (Homo sapiens) (P27361 whole entry): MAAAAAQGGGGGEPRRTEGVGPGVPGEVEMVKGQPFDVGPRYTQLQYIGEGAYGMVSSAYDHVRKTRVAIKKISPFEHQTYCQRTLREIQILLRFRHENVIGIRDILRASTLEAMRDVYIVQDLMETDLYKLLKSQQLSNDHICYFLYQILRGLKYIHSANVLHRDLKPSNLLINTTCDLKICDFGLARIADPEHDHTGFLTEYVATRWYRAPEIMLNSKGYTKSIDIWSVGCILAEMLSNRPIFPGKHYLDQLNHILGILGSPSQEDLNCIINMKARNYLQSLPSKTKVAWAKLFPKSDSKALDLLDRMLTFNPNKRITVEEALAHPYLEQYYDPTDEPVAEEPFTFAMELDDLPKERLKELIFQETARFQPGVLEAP
Chain of MAP kinase-activated protein kinase 2 (Homo sapiens) (P49137 whole entry, looked up): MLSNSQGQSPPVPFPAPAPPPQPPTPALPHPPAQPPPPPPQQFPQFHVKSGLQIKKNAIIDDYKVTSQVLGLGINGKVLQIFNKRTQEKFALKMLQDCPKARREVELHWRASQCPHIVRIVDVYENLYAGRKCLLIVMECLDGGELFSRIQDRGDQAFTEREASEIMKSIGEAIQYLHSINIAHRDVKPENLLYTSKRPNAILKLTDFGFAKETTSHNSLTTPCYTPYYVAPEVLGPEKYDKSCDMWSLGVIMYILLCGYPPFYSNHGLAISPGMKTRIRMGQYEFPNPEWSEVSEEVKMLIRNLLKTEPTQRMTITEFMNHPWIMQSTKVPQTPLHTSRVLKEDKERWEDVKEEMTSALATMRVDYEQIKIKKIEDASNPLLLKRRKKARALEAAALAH
Chain of Aurora kinase B (Homo sapiens) (Q96GD4 whole entry): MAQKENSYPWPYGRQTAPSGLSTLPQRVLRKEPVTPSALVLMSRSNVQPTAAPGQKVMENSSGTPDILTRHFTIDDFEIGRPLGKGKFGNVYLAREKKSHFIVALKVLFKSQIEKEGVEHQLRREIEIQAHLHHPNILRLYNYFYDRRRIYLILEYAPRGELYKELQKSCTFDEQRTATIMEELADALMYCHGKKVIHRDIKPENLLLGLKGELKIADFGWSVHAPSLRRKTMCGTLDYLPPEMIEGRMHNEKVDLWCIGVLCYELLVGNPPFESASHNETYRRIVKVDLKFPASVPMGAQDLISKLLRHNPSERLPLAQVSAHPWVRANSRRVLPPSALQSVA
Chain of Serine/threonine-protein kinase Nek7 (Homo sapiens) (Q8TDX7 whole entry, looked up, the tested form may be a part, canonical isoform): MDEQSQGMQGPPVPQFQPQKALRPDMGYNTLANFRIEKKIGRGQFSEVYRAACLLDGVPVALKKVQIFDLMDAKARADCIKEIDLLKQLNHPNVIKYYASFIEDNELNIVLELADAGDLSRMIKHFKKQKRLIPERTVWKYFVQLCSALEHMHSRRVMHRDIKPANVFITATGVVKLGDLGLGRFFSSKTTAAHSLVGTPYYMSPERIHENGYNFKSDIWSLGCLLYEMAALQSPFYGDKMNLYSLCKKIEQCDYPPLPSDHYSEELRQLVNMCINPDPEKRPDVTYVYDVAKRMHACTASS
Chain of Serine/threonine-protein kinase Chk2 (Homo sapiens) (O96017 whole entry): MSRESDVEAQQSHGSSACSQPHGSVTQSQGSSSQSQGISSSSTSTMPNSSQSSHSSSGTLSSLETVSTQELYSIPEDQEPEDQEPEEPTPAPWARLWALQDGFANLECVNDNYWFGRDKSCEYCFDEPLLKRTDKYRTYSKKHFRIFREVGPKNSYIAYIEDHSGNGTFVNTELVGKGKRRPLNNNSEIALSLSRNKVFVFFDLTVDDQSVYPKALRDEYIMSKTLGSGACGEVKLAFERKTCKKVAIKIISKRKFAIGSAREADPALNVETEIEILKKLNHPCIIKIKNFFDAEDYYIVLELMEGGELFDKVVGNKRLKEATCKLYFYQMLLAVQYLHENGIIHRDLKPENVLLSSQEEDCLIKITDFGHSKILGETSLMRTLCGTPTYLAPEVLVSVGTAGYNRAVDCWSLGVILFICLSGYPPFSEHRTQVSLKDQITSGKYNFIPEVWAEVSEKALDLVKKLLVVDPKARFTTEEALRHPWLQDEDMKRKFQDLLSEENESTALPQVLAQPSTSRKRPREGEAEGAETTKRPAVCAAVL

Row | SMILES | Activity [1] [%] | Activity [2] [%] | IC50 [3] [nM] | Activity [4] [%] | Activity [5] [%] | Activity [6] [%] | Activity [7] [%] | Activity [8] [%] | Activity [9] [%] | Activity [10] [%]
1 | CC(C)c1onc(-c2ccc(F)cc2)c1-c1ccncc1 | 87 | 104 | 230 |  |  |  |  |  |  | 
2 | COc1ccc(/C=C/C(=O)Nc2cc(-c3[nH]c([S+](C)[O-])nc3-c3ccc(F)cc3)ccn2)c(OC)c1 (stereo unspecified) |  |  | 11 | 101 | 97 | 78 | 85 | 93 | 109 | 79
3 | COc1ccc(/C=C/C(=O)Nc2cc(-c3[nH]c(SC)nc3-c3ccc(F)cc3)ccn2)c(OC)c1 |  |  | 5 | 94 | 88 | 82 | 79 | 93 | 98 | 81
4 | CC(C)c1noc(-c2ccc(F)cc2)c1-c1ccncc1 | 93 | 100 |  |  |  |  |  |  |  | 
